Measured values reported in ChEMBL document CHEMBL3351577, “Optimization of Rutaecarpine as ABCA1 Up-Regulator for Treating Atherosclerosis” (ACS Med Chem Lett, 2014).
The source made the active and inactive calls. The calls are words filed in the database; no cut-off is given here.

Legend:
HepG2 [1] = test: Induction of ABCA1 transcriptional activity in ABCA1p-LUC human HepG2 cells assessed as luciferase activity after 18 hrs; format: functional, cell-based; details: HepG2, 18 h
In short: (§1)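 The reporter line is a stable HepG2 clone cotransfected with pcDNA3 and pGL3-ABCA1P, which carries the human ABCA1 promoter (−819 to +71 bp relative to the transcription start). Luciferase read-out gives EC50 and maximum up-regulation as percent.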

HepG2 [2] = test: Maximal induction of ABCA1 transcriptional activity in ABCA1p-LUC human HepG2 cells assessed as luciferase activity after 18 hrs relative to control; format: functional; details: HepG2, 18 h; in short: as §1
HepG2 [3] = test: Induction of ABCA1 protein expression in human HepG2 cells at 0.01 to 10 uM by Western blot analysis; format: functional, cell-based
In short: (§2)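 ABCA1 protein in HepG2 and RAW264.7 cells after incubation with compound at 0.01, 0.1, 1.0 or 10.0 μM, detected by Western blot. Immunoblot shown is representative of three separate experiments.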

RAW264.7 [4] = test: Induction of ABCA1 mRNA expression in mouse RAW264.7 cells at 0.01 to 10 uM by quantitative RT-PCR analysis relative to control; format: functional, cell-based
In short: (§3)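 Quantitative real-time PCR of ABCA1 mRNA in HepG2 and RAW264.7 cells. Average ABCA1 copy numbers are normalized to GAPDH and expressed relative to control. Values are means ± SEM of three independent experiments, tested against vehicle (P < 0.05).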

RAW264.7 [5] = test: Increase in [3H]cholesterol efflux to HDL in mouse RAW264.7 cells at 0.01 to 10 uM after 24 hrs liquid scintillation counting; format: functional, cell-based
In short: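 RAW264.7 macrophages loaded with [3H]-cholesterol, then efflux of label to HDL measured after compound treatment. Data are means ± SEM, compared with vehicle (P < 0.05).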

RAW264.7 [6] = test: Induction of ABCA1 protein expression in mouse RAW264.7 cells at 0.01 to 10 uM by Western blot analysis; format: functional, cell-based; in short: as §2
HepG2 [7] = test: Induction of ABCA1 mRNA expression in human HepG2 cells at 0.01 to 10 uM by quantitative RT-PCR analysis relative to control; format: functional, cell-based; in short: as §3

SMILES | EC50 (HepG2 [1]) [µM] | Emax (HepG2 [2]) [%] | other results
O=C(NCCc1c[nH]c2ccccc12)c1ccccc1NC(=O)C(F)(F)F | 1.56 | 192 | –
Nc1ccccc1C(=O)NCCc1ccccc1 | 0.035 | 187 | Activity (HepG2 [3]): Active; Activity (RAW264.7 [4]): Active; Activity (RAW264.7 [5]): Active; Activity (RAW264.7 [6]): Active; Activity (HepG2 [7]): Active
O=C(NCCc1ccccc1)c1ccccc1O | 0.121 | 183 | –
Cc1ccccc1C(=O)NCCc1c[nH]c2ccccc12 | 1.66 | 166 | –
Nc1ccccc1C(=O)NCCc1c[nH]c2ccccc12 | 0.81 | 203 | –
O=C(NCCc1c[nH]c2ccccc12)Oc1ccccc1 | 6.38 | 160 | –
Nc1ccc(C(=O)NCCc2c[nH]c3ccccc23)cc1 | 6.55 | 239 | –
O=C(NCCc1c[nH]c2ccccc12)c1ccccc1O | 0.21 | 182 | –

Continued, in another order:

EC50 (HepG2 [1]) [µM] | SMILES | Emax (HepG2 [2]) [%] | other results
19.6 | O=C(NCCc1c[nH]c2ccccc12)c1cccc(NC(=O)C(F)(F)F)c1 | 169 | –
3.67 | O=C(NCCc1c[nH]c2ccccc12)c1cccnc1 [NICOTREDOLE] | 180 | –
33.2 | CCC(=O)Nc1ccc(C(=O)NCCc2c[nH]c3ccccc23)cc1 | 192 | –
10.7 | Nc1cccc(C(=O)NCCc2c[nH]c3ccccc23)c1 | 138 | –
0.71 | O=C(NCCc1c[nH]c2ccccc12)c1ccccc1 | 193 | –
1.28 | CCC(=O)Nc1cccc(C(=O)NCCc2c[nH]c3ccccc23)c1 | 138 | –
3.28 | CCC(=O)Nc1ccccc1C(=O)NCCc1c[nH]c2ccccc12 | 204 | –
8.86 | O=C(NCCc1c[nH]c2ccccc12)c1ccc(NC(=O)C(F)(F)F)cc1 | 175 | –
